Screening results (PubChem)
These entries were drawn from the full list.
Apaf-1 act = activators of human Apaf-1 apoptosome, primary screen, biochemical, DEVD-Rh110 fluorescence, uHTS; 0.31% of 330,000 active; Apaf-1 apoptosome caspase-3 activation; stronger effect = lower value; activity change, negative = activation, % at 20 µM; Apoptotic protease-activating factor 1 (Homo sapiens), O14727;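 active = activity change at or below -40% at 20 µM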
Target sequence (O14727 whole entry, looked up): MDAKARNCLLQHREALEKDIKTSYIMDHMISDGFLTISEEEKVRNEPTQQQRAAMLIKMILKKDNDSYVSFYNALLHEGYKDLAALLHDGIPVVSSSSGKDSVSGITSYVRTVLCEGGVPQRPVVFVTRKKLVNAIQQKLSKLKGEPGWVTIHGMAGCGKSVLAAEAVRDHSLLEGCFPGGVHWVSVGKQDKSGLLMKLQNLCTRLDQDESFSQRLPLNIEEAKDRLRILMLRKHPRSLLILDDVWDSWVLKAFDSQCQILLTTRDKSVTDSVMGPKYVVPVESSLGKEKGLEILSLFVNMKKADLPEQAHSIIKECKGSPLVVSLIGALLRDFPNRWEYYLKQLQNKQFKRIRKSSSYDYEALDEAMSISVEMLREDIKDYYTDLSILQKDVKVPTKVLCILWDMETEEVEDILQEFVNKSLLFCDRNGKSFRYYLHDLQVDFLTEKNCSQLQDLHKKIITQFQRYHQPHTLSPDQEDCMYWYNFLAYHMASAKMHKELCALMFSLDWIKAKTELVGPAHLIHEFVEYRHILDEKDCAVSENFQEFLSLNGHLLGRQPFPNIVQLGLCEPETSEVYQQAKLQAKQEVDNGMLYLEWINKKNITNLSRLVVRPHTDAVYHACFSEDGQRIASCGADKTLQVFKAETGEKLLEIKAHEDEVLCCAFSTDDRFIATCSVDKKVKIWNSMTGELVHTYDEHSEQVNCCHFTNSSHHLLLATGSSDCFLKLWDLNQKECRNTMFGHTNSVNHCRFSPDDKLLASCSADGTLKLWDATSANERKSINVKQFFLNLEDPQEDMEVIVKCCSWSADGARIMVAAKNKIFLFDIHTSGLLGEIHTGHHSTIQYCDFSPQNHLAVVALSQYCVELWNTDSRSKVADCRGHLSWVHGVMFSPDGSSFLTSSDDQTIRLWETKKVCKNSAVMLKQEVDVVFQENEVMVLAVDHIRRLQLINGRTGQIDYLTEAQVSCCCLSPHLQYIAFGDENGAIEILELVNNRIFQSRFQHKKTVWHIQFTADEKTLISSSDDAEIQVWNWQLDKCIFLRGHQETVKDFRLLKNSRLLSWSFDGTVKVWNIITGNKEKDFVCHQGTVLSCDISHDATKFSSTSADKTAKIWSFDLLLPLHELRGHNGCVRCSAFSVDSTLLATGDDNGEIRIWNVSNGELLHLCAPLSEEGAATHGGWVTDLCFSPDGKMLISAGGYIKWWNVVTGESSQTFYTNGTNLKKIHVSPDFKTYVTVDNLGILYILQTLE
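Assay system – biochemical Apaf-1 apoptosome reconstitution · Medium – 20 mM HEPES buffer, pH 7.5, containing CHAPS and BSA · Incubation – 30 min preincubation, 50 min reaction, room temperature · Measured by – Caspase-3-released Rh110 fluorescence, 540 nm emission, 480 nm excitation · Read-out – Caspase-3 cleavage activity downstream of Apaf-1 activation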
Rh110 act interf = Rh110 fluorescence interference by putative Apaf-1 activators, confirmation, artefact control for Apaf-1 activator project, biochemical, 20 µM. 980 tested, under 10 active. shares compounds with Apaf-1 act. quenched caspase reaction, Ex480/Em540. fluorescence interference (activity change), % at 20 µM, hits read low. AID 504616, 2011;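 active = mean activity change at or below -40% when tested at 20 µM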
Apaf-1 act conf2 = Apaf-1 activators, single-dose retest, confirmation, biochemical, fluorescence, DEVD-Rh110, 20 µM | shares compounds with Apaf-1 act | 5% of 980 active | activity change, negative = activation, % at 20 µM | reconstituted apoptosome caspase-3 activity; stronger effect = lower value | AID 504617, 2011;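 active = mean activity change at or below -40%, meaning activation of 40% or more, at 20 µM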
Fluor interf act = fluorescence interference of Apaf-1 activator hits, dose response, artefact control for Apaf-1 activator project. 55 tested, under 10 active. EC50, µM. AID 588592, 2011. fluorescence interference counterscreen, Apaf-1 activator assay. shares compounds with Apaf-1 act; call rule not given here
A number is an active result; n = inactive; x = not tested or not shown.

SMILES | Apaf-1 act | Rh110 act interf | Apaf-1 act conf2 | others
Cc1onc(-c2ccccc2Cl)c1C(=O)NCc1ccc2c(c1)cc(C)n2C | n | x | x
CC(=O)N(C1=C(Cl)C(=O)c2ccccc2C1=O)C1CCCCC1 | n | x | x
O=C(c1ccc(-c2ccccc2Cl)o1)N1CCCC(C(F)(F)F)C1 (stereo unspecified) | n | x | x
O=C(NCCCO)C(=O)NCc1ccncc1 | -63 | -80 | n
CCN(CC)CCOc1ccc(/C(=C(/Cl)c2ccccc2)c2ccccc2)cc1 | n | x | x
NC1=NC(c2ccc(Cl)cc2)C(C(=O)c2ccccc2)N1 (stereo unspecified) | -470.4 | n | n
CCC(COC)Oc1cc(NCc2ccccc2)c2ncn(C(C)C)c2c1 (stereo unspecified) | n | x | x
O=C(Nc1ccccc1)Oc1ccc[nH]c1=O | n | x | x
COc1ccc(N2CCN(C(=O)Cc3ccc(OC)c(OC)c3)CC2)cc1 | -535 | n | n
C#CCOCCOCCOCCNc1nc(N2CCN(C(=O)Cn3cc(CCCCN)nn3)CC2)nc(N2CCN(C(=O)[C@H](CCCCN)n3cc(CCCC)nn3)CC2)n1 | n | x | x
CCOC(=O)N1CCN(S(=O)(=O)c2ccc(C(=O)N(CCCN(C)C)c3nc4ccc(CC)cc4s3)cc2)CC1 | n | x | x
COc1ccc(C(=O)C(Sc2nnc(C)c(=O)[nH]2)c2ccc(OC)cc2)cc1 (stereo unspecified) | -114.1 | n | n
Nc1c(C(=O)NCc2ccccc2)c2nc3ccccc3nc2n1CCCN1CCOCC1 | n | x | x
COc1ccc(-n2c(N)c(C(=O)NCC3CCCO3)c3nc4ccccc4nc32)c(OC)c1 (stereo unspecified) | n | x | x
C#CCOCCOCCOCCNc1nc(N2CCN(C(=O)[C@H](CCCCN)n3cc([C@@H](N)CO)nn3)CC2)nc(N2CCN(C(=O)[C@H](Cc3cc4ccccc4[nH]3)n3cc([C@@H](N)Cc4ccc(O)cc4)nn3)CC2)n1 | n | x | x
CCN(CC(=O)Nc1ccccc1OC)C(=O)c1ccccc1Sc1ccccc1C#N | n | x | x
NC(N)=N/N=C/c1c(Cl)cccc1Cl | n | x | x
O=S1(=O)N=C(Nc2ccc(S(=O)(=O)N3CCCCC3)cc2)c2ccccc21 | -44 | n | n
C[C@@H]1[C@H]2[C@@H]3CC[C@@H](C3)[C@H]2CN[C@H]1c1cn(Cc2ccccc2)c2ccccc12 | n | x | x
Oc1ccc(/C=N/Nc2cc(N3CCCC3)nc(N3CCCC3)n2)cc1O | n | x | x
CCOc1ccc(C(=O)Nc2sc3c(c2C(=O)OC)CC(C)(C)NC3(C)C)cc1 | n | x | x
C[C@@H]1CN([C@H](C)CO)C(=O)Cc2cc(NS(=O)(=O)c3ccc(Cl)cc3)ccc2O[C@H]1CN(C)Cc1ccc(C(F)(F)F)cc1 | n | x | x
Fc1ccccc1NC(=S)Nc1cccc2cnccc12 | n | x | x
COc1ccc(C2/C(=C(/O)c3ccc4c(c3)CC(C)O4)C(=O)C(=O)N2CCCn2ccnc2)cc1 (stereo unspecified) | n | x | x
c1cc2c3c(cccc3c1)NC1(CCCCCC1)N2 | n | x | x
SMILES | Apaf-1 act | Rh110 act interf | Apaf-1 act conf2 | others
Cc1ccccc1Cn1cc(/C=N/n2cnnc2)c2ccccc21 | -57 | n | n
Cc1c(CCOC(=O)C2C3CC4CC(C3)CC2C4)sc[n+]1CC(=O)c1ccc(Br)cc1 (stereo unspecified) | n | x | x
O=c1[nH]c(C(F)(F)F)nc2ccccc12 | -112 | n | n
O=C(N/N=C/c1ccccc1O)C1(O)c2ccccc2-c2ccccc21 | -59 | n | n
CSc1ccc2c(c1)N(CCC1CCCCN1C)c1ccccc1S2 (stereo unspecified) | n | x | x
CN1CCN(CCOc2cccc(Cl)c2)CC1 | -50 | n | n
